Source: ChEMBL document CHEMBL1141604, “Benzenesulfonamide indole inhibitors of cytosolic phospholipase A2alpha: optimization of in vitro potency and rat pharmacokinetics for oral efficacy” (Bioorg Med Chem, 2008)

Legend:
[1] = Clearance in Sprague-Dawley rat at 2 mg/kg, iv; type: ADME, organism-based; parameters: dose 2 mg/kg, route intravenous; conditions: in vivo
Outline: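 Male Sprague-Dawley rats, 200–300 g, n = 3, given a single 2 mg/kg tail-vein bolus in 50% PEG-400/50% DMSO. Blood drawn via jugular cannula over 24 h and plasma acidified with HCl. Plasma levels measured by LC/MS/MS after acetonitrile precipitation with internal standard; quantitation limit 5 ng/mL. Clearance from non-compartmental analysis.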

[2] = molecular target: Prostaglandin G/H synthase 1 (Homo sapiens) (UniProt P23219); assay: Inhibition of COX1 at 100 uM
Sequence of Prostaglandin G/H synthase 1 (Homo sapiens) (P23219 whole entry): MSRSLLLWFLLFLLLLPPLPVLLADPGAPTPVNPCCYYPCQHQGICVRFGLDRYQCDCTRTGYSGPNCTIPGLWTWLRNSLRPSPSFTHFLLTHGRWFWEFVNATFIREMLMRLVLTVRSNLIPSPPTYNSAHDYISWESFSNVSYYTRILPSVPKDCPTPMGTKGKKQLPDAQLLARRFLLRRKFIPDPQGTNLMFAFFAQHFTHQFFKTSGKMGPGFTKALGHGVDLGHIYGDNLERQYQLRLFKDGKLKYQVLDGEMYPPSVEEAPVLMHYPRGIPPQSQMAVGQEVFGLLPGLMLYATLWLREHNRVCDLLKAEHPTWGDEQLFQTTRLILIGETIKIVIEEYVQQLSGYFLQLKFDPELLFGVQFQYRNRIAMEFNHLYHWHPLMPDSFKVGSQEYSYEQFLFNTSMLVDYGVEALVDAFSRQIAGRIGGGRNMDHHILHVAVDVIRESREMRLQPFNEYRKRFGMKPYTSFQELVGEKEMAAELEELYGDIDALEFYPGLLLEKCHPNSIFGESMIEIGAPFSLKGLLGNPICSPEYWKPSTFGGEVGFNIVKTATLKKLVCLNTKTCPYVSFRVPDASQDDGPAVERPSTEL

Rattus norvegicus [3] = assay: Antiinflammatory activity against carrageenan-induced paw edema in Sprague-Dawley rat assessed as decrease in paw volume at 25 mg/kg, po administered through Phosal formulation; type: functional; parameters: scale not given: the % may be the effect or the level left
Outline: (§1)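 Male Sprague-Dawley rats, 190–250 g, n = 10 per group, housed 1 week beforehand. Left hind paw volume measured by plethysmometer before oral dosing in Phosal or MC/TW (0.5% methylcellulose, 2% Tween 80) vehicle. Two hours after dosing, 60 µL of 1% carrageenan in saline injected subplantar. Paw volume remeasured 3 h later; percent inhibition of swelling calculated versus vehicle.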

Rattus norvegicus [4] = assay: Antiinflammatory activity against carrageenan-induced paw edema in Sprague-Dawley rat decrease in paw volume at 10 mg/kg, po administered through MC/TW formulation; type: functional; parameters: scale not given: the % may be the effect or the level left; outline: as §1
[5] = Oral bioavailability in Sprague-Dawley rat at 25 mg/kg administered through MC/TW formulation; type: ADME, organism-based; conditions: in vivo
Outline: (§2)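 Overnight-fasted male Sprague-Dawley rats (n = 3) gavaged in MC/TW or Phosal vehicle; compound at 37.5 mg/mL, diluted with water, dosed at 4 mL/kg. Jugular blood taken over 24 h; plasma analysed by LC/MS/MS. F calculated as the dose-normalized oral/iv AUC ratio, iv reference 2 mg/kg.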

[6] = Inhibition of human cPLA2-alpha assessed as cleavage of 7-hydroxycoumarinyl-gamma-linolenate
Outline: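 Substrate 90 µM GLU with 120 µM DTPC. Compounds in DMSO tested in duplicate. Fluorescence (ex 355/em 460 nm) read every 4 min for 84 min; inhibition from slope. IC50 averaged from at least two independent runs.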

[7] = Oral bioavailability in Beagle dog at 5 mg/kg administered through MC/TW formulation; type: ADME, organism-based, Canis lupus familiaris; conditions: in vivo
Outline: (§3)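 Fasted male Beagle dogs (n = 3) dosed orally in MC/TW or Phosal formulation, volume 4 or 6 mL/kg. Saphenous plasma collected over 24 h and measured by LC/MS/MS. F calculated as the dose-normalized oral/iv AUC ratio against 2 mg/kg iv.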

[8] = molecular target: T1, Prostaglandin G/H synthase 2 (Homo sapiens) (UniProt P35354); assay: Inhibition of COX2 at 100 uM
T1 sequence (whole entry): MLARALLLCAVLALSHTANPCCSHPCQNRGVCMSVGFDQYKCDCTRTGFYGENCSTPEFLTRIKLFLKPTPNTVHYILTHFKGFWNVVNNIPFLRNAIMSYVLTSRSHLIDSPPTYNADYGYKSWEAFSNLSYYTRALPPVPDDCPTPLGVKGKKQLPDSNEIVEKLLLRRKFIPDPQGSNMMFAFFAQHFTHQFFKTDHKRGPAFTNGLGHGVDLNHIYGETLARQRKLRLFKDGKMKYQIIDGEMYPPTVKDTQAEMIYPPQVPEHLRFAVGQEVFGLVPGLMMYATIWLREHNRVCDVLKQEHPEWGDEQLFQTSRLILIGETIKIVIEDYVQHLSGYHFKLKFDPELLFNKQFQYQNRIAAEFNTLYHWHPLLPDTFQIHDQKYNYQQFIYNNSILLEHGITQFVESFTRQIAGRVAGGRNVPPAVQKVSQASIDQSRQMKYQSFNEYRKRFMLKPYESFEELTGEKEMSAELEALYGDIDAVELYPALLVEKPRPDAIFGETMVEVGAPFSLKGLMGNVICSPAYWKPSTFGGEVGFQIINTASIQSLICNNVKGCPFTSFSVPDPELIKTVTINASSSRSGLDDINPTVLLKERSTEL

Ovis aries [9] = assay: Effect on Ascaris suum-induced late phase-bronchoconstriction in naturally sensitized sheep model assessed as increase in specific lung resistance at 10 mg/kg, iv bid for 1 day; type: functional
Ovis aries [10] = assay: Effect on Ascaris suum-induced early phase-bronchoconstriction in naturally sensitized sheep model assessed as increase in specific lung resistance at 1 mg/kg, po bid for 5 days; type: functional
Outline: (§4)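 Naturally sensitized sheep challenged via the airways with Ascaris suum antigen. Pulmonary resistance recorded breath by breath using the esophageal balloon technique. Oral doses given in Phosal stock diluted with water, 0.25 mL/kg. Dosing BID before challenge and on challenge day, 2 h before and 8 h after. Early and late responses expressed as mean maximum % increase in specific lung resistance, compared with each sheep's historical control.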

Rattus norvegicus [11] = assay: Antiinflammatory activity against carrageenan-induced paw edema in Sprague-Dawley rat decrease in paw volume at 25 mg/kg, po administered through MC/TW formulation; type: functional; parameters: scale not given: the % may be the effect or the level left; outline: as §1
Ovis aries [12] = assay: Effect on Ascaris suum-induced late phase-bronchoconstriction in naturally sensitized sheep model assessed as increase in specific lung resistance at 3 mg/kg, po bid for 2 days; type: functional; outline: as §4
Blood [13] = assay: Inhibition of PGF2-alpha production in human whole blood assay; type: functional, tissue-based
Outline: (§5)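 Heparinized blood from healthy male volunteers (3 donors). Aliquots preincubated 15 min at 37 °C with compound in DMSO, then stimulated 15 min with 30 µM A23187 (final). Reaction stopped with 20 mM EDTA; plasma proteins precipitated with cold methanol. TXB2, LTB4, PGE2 and PGF2α measured by immunoassay kit; IC50 derived.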

[14] = Binding affinity at human cPLA2-alpha by isothermal calorimetry
Outline: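 ITC at 30 °C. Purified human cPLA2α dialyzed into 50 mM Hepes pH 7.4, 0.3 mM EDTA, 1 mM CaCl2, 300 mM KCl. Cell held 2.5 µM protein with 1% DMSO and 940 µM Triton X-100. Syringe held 78.5 µM compound in matching buffer; twenty 10 µL injections. Buffer-only titration subtracted as background; single-site fit gave Kd and stoichiometry.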

Ovis aries [15] = assay: Effect on Ascaris suum-induced early phase-bronchoconstriction in naturally sensitized sheep model assessed as increase in specific lung resistance at 10 mg/kg, iv bid for 1 day; type: functional
[16] = Inhibition of cPLA2-alpha in Sprague-Dawley rat whole blood assay in presence of A23187; type: tissue-based
Outline: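 Heparinized blood from male Sprague-Dawley rats, taken by cardiac puncture. Preincubated 15 min at 37 °C with compound in DMSO, then stimulated 10 min at 37 °C with 5 µM A23187 (final). Stopped with 20 mM EDTA; plasma precipitated with cold methanol at −80 °C. TXB2 measured by immunoassay; IC50 values averaged from at least two independent runs.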

Blood [17] = assay: Inhibition of LTB4 production in human whole blood assay; type: functional, tissue-based; outline: as §5
Blood [18] = assay: Inhibition of TXB2 production in human whole blood assay; type: functional, tissue-based; outline: as §5
Rattus norvegicus [19] = assay: Antiinflammatory activity against carrageenan-induced paw edema in Sprague-Dawley rat administered through MC/TW formulation; type: functional; outline: as §1
Blood [20] = assay: Inhibition of PGE2 production in human whole blood assay; type: functional, tissue-based; outline: as §5
Ovis aries [21] = assay: Effect on Ascaris suum-induced early phase-bronchoconstriction in naturally sensitized sheep model assessed as increase in specific lung resistance at 3 mg/kg, po bid for 2 days; type: functional; outline: as §4
Ovis aries [22] = assay: Effect on Ascaris suum-induced late phase-bronchoconstriction in naturally sensitized sheep model assessed as increase in specific lung resistance at 1 mg/kg, po bid for 5 days; type: functional; outline: as §4
[23] = Selectivity for human cPLA2-alpha over COX1
[24] = Selectivity for human cPLA2-alpha over COX2
[25] = Clearance in Beagle dog at 2 mg/kg, iv; type: ADME, organism-based, Canis lupus familiaris; parameters: dose 2 mg/kg, route intravenous; conditions: in vivo
Outline: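 Male Beagle dogs, 8.5–13.0 kg, n = 3, fasted overnight, given 2 mg/kg iv in 20% DMSO/80% PEG-200. Saphenous blood sampled over 24 h and plasma acidified to about pH 4. Analysed by LC/MS/MS with internal standard. Clearance by non-compartmental methods.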

[26] = Oral bioavailability in Beagle dog at 5 mg/kg administered through Phosal formulation; type: ADME, organism-based, Canis lupus familiaris; conditions: in vivo; outline: as §3
[27] = Oral bioavailability in Sprague-Dawley rat at 25 mg/kg administered through Phosal formulation; type: ADME, organism-based; conditions: in vivo; outline: as §2

O=C(O)c1ccc(CCCc2c(CCNS(=O)(=O)c3c(F)cccc3C(F)(F)F)n(C(c3ccccc3)c3ccccc3)c3ccc(Cl)cc23)cc1
clearance [1]: 14 mL/min/kg
inhibition [2]: 45%
Activity (Rattus norvegicus [3]): 16%
Activity (Rattus norvegicus [4]): 34%
bioavailability [5]: 13%
IC50 [6]: 65 nM
bioavailability [7]: 16%
inhibition [8]: 9.9%
Activity (Ovis aries [9]): 29%
Activity (Ovis aries [10]): 431%
Activity (Rattus norvegicus [11]): 44%
Activity (Ovis aries [12]): 29%
IC50 (Blood [13]): 110 nM
Kd [14]: 80 nM
Activity (Ovis aries [15]): 346%
IC50 [16]: 100 nM
IC50 (Blood [17]): 82 nM
IC50 (Blood [18]): 120 nM
ED50 (Rattus norvegicus [19]): < 10 mg/kg
IC50 (Blood [20]): 60 nM
Activity (Ovis aries [21]): 379%
Activity (Ovis aries [22]): 68%
Selectivity ratio [23]: > 1000
Selectivity ratio [24]: > 1000
clearance [25]: 1.4 mL/min/kg
bioavailability [26]: 13%
bioavailability [27]: 5%
